Legend:
[1] = no reference given; cited from earlier work
[2] = test system: T. spiralis muscle-stage larvae (L1); assay: In vitro nematocidal; design: species or system Trichinella spiralis
In short: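 Female ICR mice (8 weeks old) were infected orally with 100 larvae. Muscle larvae were recovered at day 60 by 0.7% pepsin/0.7% HCl digestion and kept in RPMI with 10% FCS and penicillin/streptomycin. Thirty larvae per well, in triplicate, with test compound at final 10–100,000 ng/mL and 0.5% DMSO, 72 h, 37 °C. Controls: DMSO, albendazole, ivermectin. EC50 by nonlinear regression; three independent replicates.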

C. elegans CB347 strain = assay: In vitro nematocidal; design: species or system Caenorhabditis elegans
In short: (§1)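 C. elegans strains kept on NGM with E. coli. L1 obtained by bleaching and hatching eggs on unseeded NGM at 20 °C (~24 h). Thirty L1 per well, in triplicate, exposed in M9 to test compound at final 10–100,000 ng/mL with 0.5% DMSO, 72 h, 20 °C. Controls: DMSO, albendazole, ivermectin. Motility scored visually by inverted microscope; no movement = dead. EC50 by nonlinear regression; three independent replicates.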

[3] = MTT cytotoxicity testing on HepG2; assay type: cell-based, human; details: human, HepG2 cells
In short: (§2)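 Cells seeded at 20,000/well in MEM with 10% FBS, grown 24 h at 37 °C under 5% CO₂. Medium then replaced by test compound at final 10–100,000 ng/mL in MEM with 0.5% DMSO, 24 h. MTT added for 4 h; formazan dissolved in 4 mM HCl/0.1% NP-40 in isopropanol. Absorbance read at 590 nm, reference 620 nm. Viability relative to untreated; CC50 by nonlinear regression; three independent replicates.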

C. elegans N2 strain = assay: In vitro nematocidal; design: species or system Caenorhabditis elegans
In short: as §1

C. elegans JD608 strain = assay: In vitro nematocidal; details: Caenorhabditis elegans, 72 h
In short: as §1

[4] = test system: T. spiralis muscle larvae; design: species or system Trichinella spiralis
In short: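 Muscle larvae were exposed to one concentration of test compound or to 0.5% DMSO. Extraction: cold methanol twice, then water, with freeze–thaw cycles and centrifugation at 4 °C; pooled extracts dried. Separation on C18 at 40 °C, 0.3 mL/min, formic acid water/acetonitrile gradient. Q-TOF ESI±, IDA with survey scan m/z 100–1000; pooled QCs. Processed in MS-DIAL and MetaboAnalyst; 3 biological × 2 technical replicates.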

[5] = MTT cytotoxicity testing on Caco-2; assay type: cell-based, human; details: human, Caco-2 cells
In short: as §2

HepG2 cells = assay: MTT cytotoxicity testing on HepG2; assay type: cell-based, human; details: HepG2, 24 h exposure, MTT; mean ± S.E.
In short: as §2

Caco-2 cells = assay: MTT cytotoxicity testing on Caco-2; assay type: cell-based, human; details: Caco-2, 24 h exposure, MTT; mean ± S.E.
In short: as §2

[6] = T. spiralis metabolite, quercetin at EC50 vs DMSO
[7] = T. spiralis, quercetin at EC50 vs DMSO control

## O=c1c(O)c(-c2ccc(O)c(O)c2)oc2cc(O)cc(O)c12 [Quercetin, quercetin]
[1]
  Oral bioavailability: < 5%
[2]; Trichinella spiralis, 72 h
  EC50: 147 ± 28.2 µM
C. elegans CB347 strain; Caenorhabditis elegans, 72 h
  EC50: 76.2 ± 7.4 µM
[3]
  CC50 at 24 h: > 1000 µM
C. elegans N2 strain; Caenorhabditis elegans, 72 h
  EC50: 80.5 ± 20.3 µM
C. elegans JD608 strain
  EC50: 45.3 ± 4.92 µM
[4]; [6]
  Log2 (FC) 1-Heptadecanoyl-sn-glycero-3-phosphocholine: -1.6835
  Log2 (FC) 3-Phosphoglyceric Acid: -1.0514
  Log2 (FC) 7alpha-Hydroxy-4-cholesten-3-one: 2.1364
  Log2 (FC) Arachidonic acid: -1.1472
  Log2 (FC) Coenzyme q6: 1.8385
  Log2 (FC) Deoxyguanosine: -2.4539
  Log2 (FC) Inosine: -2.6373
  Log2 (FC) LacCer(d18:1/16:0): 2.6728
  Log2 (FC) Lignoceric acid: 4.0956
  Log2 (FC) Linoleic acid: 2.1922
  Log2 (FC) Linolenic acid: 2.7081
  Log2 (FC) LysoPC(0:0/18:0): -1.4886
  Log2 (FC) LysoPE(0:0/16:0): -1.8636
  Log2 (FC) LysoPE(0:0/18:2(9Z,12Z)): -1.4991
  Log2 (FC) Menaquinone 4: 2.2163
  Log2 (FC) N-Acetyl-D-Galactosamine: 4.5233
  Log2 (FC) PC(P-18:1(9Z)/P-16:0): 2.1307
  Log2 (FC) Phosphatidylethanolamine: -1.0876
  Log2 (FC) Tetradecanoylcarnitine: -2.0664
  Log2 (FC) Vitamin K1: 1.8127
[4]; [7]
  Down-regulated features: 68
  Up-regulated features: Around 204
[5]
  CC50 at 24 h: > 1000 µM

## COc1ccc([C@@H]2CC(=O)c3c(O)cc(O)cc3O2)cc1O [Hesperetin, hesperetin]
C. elegans CB347 strain; Caenorhabditis elegans, 72 h
  EC50: > 1000 µM
[3]
  CC50 at 24 h: > 1000 µM
C. elegans N2 strain; Caenorhabditis elegans, 72 h
  EC50: 283 ± 23.9 µM
C. elegans JD608 strain
  EC50: 51.7 ± 2.92 µM
[5]
  CC50 at 24 h: 56.3 ± 6.18 µM

## O=c1cc(-c2ccc(O)cc2)oc2cc(O)cc(O)c12 [Apigenin, apigenin]
[2]; Trichinella spiralis, 72 h
  EC50: > 1000 µM
C. elegans CB347 strain; Caenorhabditis elegans, 72 h
  EC50: 55.8 ± 4.89 µM
[3]
  CC50 at 24 h: 53.3 ± 4.52 µM
C. elegans N2 strain; Caenorhabditis elegans, 72 h
  EC50: 218 ± 11.2 µM
C. elegans JD608 strain
  EC50: 51.3 ± 1.46 µM
[5]
  CC50 at 24 h: > 1000 µM

## COc1ccc(-c2cc(=O)c3c(OC)c(OC)c(OC)c(OC)c3o2)cc1 [Tangeretin, tangeretin]
C. elegans CB347 strain; Caenorhabditis elegans, 72 h
  EC50: > 1000 µM
[3]
  CC50 at 24 h: 251 ± 35 µM
C. elegans N2 strain; Caenorhabditis elegans, 72 h
  EC50: > 1000 µM
C. elegans JD608 strain
  EC50: 43.1 ± 11.2 µM
[5]
  CC50 at 24 h: 531 ± 70.3 µM

## CCCSc1ccc2nc(NC(=O)OC)[nH]c2c1 [ABZ, albendazole, reference compound]
[2]; Trichinella spiralis, 72 h
  EC50: 129 ± 34.1 µM
C. elegans CB347 strain; Caenorhabditis elegans, 72 h
  EC50: > 1000 µM
[3]
  CC50 at 24 h: > 1000 µM
C. elegans N2 strain; Caenorhabditis elegans, 72 h
  EC50: 672 ± 73 µM
C. elegans JD608 strain
  EC50: 788 ± 22.6 µM
[5]
  CC50 at 24 h: > 1000 µM

## CC[C@H](C)[C@H]1O[C@]2(CC[C@@H]1C)C[C@@H]1C[C@@H](C/C=C(\C)[C@@H](O[C@H]3C[C@H](OC)[C@@H](O[C@H]4C[C@H](OC)[C@@H](O)[C@H](C)O4)[C@H](C)O3)[C@@H](C)/C=C/C=C3\CO[C@@H]4[C@H](O)C(C)=C[C@@H](C(=O)O1)[C@]34O)O2 [IVM, ivermectin, reference compound]
[2]; T. spiralis muscle-stage larvae, 72 h at 37 °C, motility, mean ± S.E.
  EC50: 107 ± 7.89 µM
C. elegans CB347 strain; C. elegans CB347 (albendazole-resistant), L1, 72 h at 20 °C, motility, mean ± S.E.
  EC50: 15.4 ± 6.07 µM
HepG2 cells
  CC50: 14.9 ± 1.39 µM
C. elegans N2 strain; C. elegans N2 (wild type), L1, 72 h at 20 °C, motility, mean ± S.E.
  EC50: 17.7 ± 1.85 µM
Caco-2 cells
  CC50: 20 ± 5.28 µM

## C[C@@H]1O[C@@H](O[C@H]2[C@H](Oc3cc(O)c4c(c3)O[C@H](c3ccc(O)cc3)CC4=O)O[C@H](CO)[C@@H](O)[C@@H]2O)[C@H](O)[C@H](O)[C@H]1O [Naringin, naringin]
C. elegans CB347 strain; Caenorhabditis elegans, 72 h
  EC50: > 1000 µM
[3]
  CC50 at 24 h: > 1000 µM
C. elegans N2 strain; Caenorhabditis elegans, 72 h
  EC50: > 1000 µM
C. elegans JD608 strain
  EC50: > 1000 µM
[5]
  CC50 at 24 h: 249 ± 65.3 µM
